Calls of active or inactive are those of the source. The calls are words filed in the database; no cut-off is given here.

In test [1] the test system is Streptococcus pyogenes. Nature of the test: Induction of Ska protein production in drug-resistant Streptococcus pyogenes D2TY at 1 ug/ml by Western blot analysis. It is filed as functional, organism-based. The method in brief: (§1)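 Strain D2TY or its covS knockout, grown from −80°C stock at 37°C without agitation in 5 ml BHI-YE (0.3% yeast extract) containing protease inhibitor E-64, with or without 1 μg/ml CLI. Supernatant proteins run on SDS-PAGE and blotted to PVDF. Rabbit anti-Slo, anti-Nga or anti-Ska (1:2,000) applied for 16 h at room temperature. HRP goat anti-rabbit IgG (1:2,000) used as secondary. Triplicate assays from at least two independent cultures.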

Test [2] concerns Streptococcus pyogenes. Nature of the test: Decrease in Nga protein production in drug-resistant Streptococcus pyogenes D2TY isogenic delta covS mutant in BHI-YE supplemented medium at 1 ug/ml by Western blot analysis. It counts as functional, organism-based. An outline of the steps: as §1
(In general: Immunoblotting shows a protein as a band on a membrane.)

Test [3] relates to Streptococcus pyogenes. Kind of test: Induction of nga mRNA expression in drug-resistant Streptococcus pyogenes D2TY at 1 ug/ml by Northern blot analysis. It counts as functional, organism-based. The method in brief:
(§2)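 Cells grown static at 37°C in 5 ml BHI-YE, with 1 μg/ml CLI or none added at inoculation, and harvested at OD660 ≈0.8 (late log). Total RNA was DNase-treated. About 1 μg was run on 1% agarose with 1.1 M formaldehyde and blotted to nylon. Probes were 32P-labeled nga, slo, ska, covS or covR DNA, quantified by autoradiography/bioimaging. Triplicate assays from at least two independent cultures.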

For test [4], the system named is Streptococcus pyogenes. Kind of test: Induction of Nga protein production in drug-resistant Streptococcus pyogenes D2TY at 1 ug/ml by Western blot analysis. It counts as functional, organism-based. An outline of the steps:
as §1

The test system of test [5] is Streptococcus pyogenes. Nature of the test: Induction of covR mRNA expression in drug-resistant Streptococcus pyogenes D2TY delta covS mutant at 1 ug/ml by Northern blot analysis. It is filed as functional, organism-based. An outline of the steps: as §2
Test [6] relates to Streptococcus pyogenes. Kind of test: Decrease in ska mRNA expression in drug-resistant Streptococcus pyogenes D2TY isogenic delta covS mutant in BHI-YE supplemented medium at 1 ug/ml by Northern blot analysis. It counts as functional, organism-based. An outline of the steps:
as §2

Test [7] deals with Streptococcus pyogenes. Kind of test: Induction of Slo protein production in drug-resistant Streptococcus pyogenes D2TY at 1 ug/ml by Western blot analysis. It is filed as functional, organism-based. The method in brief:
as §1

Test [8] concerns Streptococcus pyogenes. Nature of the test: Induction of slo mRNA expression in drug-resistant Streptococcus pyogenes D2TY at 1 ug/ml by Northern blot analysis. It counts as functional, organism-based. The method in brief: as §2
Test [9] concerns Streptococcus pyogenes. Nature of the test: Induction of two-component sensor kinase CovS expression in drug-resistant Streptococcus pyogenes D2TY delta covS mutant at 1 ug/ml by Northern blot analysis. It is filed as functional, organism-based. An outline of the steps:
as §2

For test [10], the system named is Streptococcus pyogenes. Kind of test: Induction of covS mRNA expression in drug-resistant Streptococcus pyogenes D2TY delta covS mutant at 1 ug/ml by Northern blot analysis. It counts as functional, organism-based. An outline of the steps:
as §2

Test [11] has as its system Streptococcus pyogenes. Kind of test: Antibacterial activity against Streptococcus pyogenes D2TY. It counts as functional. The method in brief:
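MICs of clindamycin hydrochloride determined for S. pyogenes M1 strain D2TY (STSS clinical isolate) by broth microdilution and by Etest, following CLSI guidelines. Bacteria grown at 37°C without agitation in brain heart infusion broth with 0.3% yeast extract. Resistance breakpoint taken as MIC above 1 μg/ml.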

The test system of test [12] is Streptococcus pyogenes. Kind of test: Decrease in nga mRNA expression in drug-resistant Streptococcus pyogenes D2TY isogenic delta covS mutant in BHI-YE supplemented medium at 1 ug/ml by Northern blot analysis. It is filed as functional, organism-based. An outline of the steps:
as §2

Test [13] deals with Streptococcus pyogenes. Nature of the test: Induction of ska mRNA expression in drug-resistant Streptococcus pyogenes D2TY at 1 ug/ml by Northern blot analysis. It is filed as functional, organism-based. An outline of the steps: as §2
The subject of test [14] is Streptococcus pyogenes. Kind of test: Decrease in Ska protein production in drug-resistant Streptococcus pyogenes D2TY isogenic delta covS mutant in BHI-YE supplemented medium at 1 ug/ml by Western blot analysis. It is filed as functional, organism-based. An outline of the steps: as §1
Test [15] relates to Streptococcus pyogenes. Kind of test: Decrease in slo mRNA expression in drug-resistant Streptococcus pyogenes D2TY isogenic delta covS mutant in BHI-YE supplemented medium at 1 ug/ml by Northern blot analysis. It counts as functional, organism-based. The method in brief:
as §2

In test [16] the test system is Streptococcus pyogenes. Kind of test: Induction of covS mRNA expression in drug-resistant Streptococcus pyogenes D2TY in BHI-YE supplemented medium at 1 ug/ml by Northern blot analysis. It counts as functional, organism-based. The method in brief:
as §2

The test system of test [17] is Streptococcus pyogenes. Nature of the test: Decrease in Slo protein production in drug-resistant Streptococcus pyogenes D2TY isogenic delta covS mutant in BHI-YE supplemented medium at 1 ug/ml by Western blot analysis. It counts as functional, organism-based. An outline of the steps:
as §1

One may read the MIC as the least concentration at which growth counts as inhibited. For `CCC[C@@H]1C[C@@H](C(=O)N[C@@H]([C@H]2O[C@H](SC)[C@H](O)[C@@H](O)[C@H]2O)[C@H](C)Cl)N(C)C1.Cl` [CLINDAMYCIN HYDROCHLORIDE], the outcome with Streptococcus pyogenes [1], in the test with Streptococcus pyogenes [2], with Streptococcus pyogenes [3], in the test with Streptococcus pyogenes [4], in the test on Streptococcus pyogenes [6] and in the test with Streptococcus pyogenes [7] was Active. Besides, the outcome in the test on Streptococcus pyogenes [8], with Streptococcus pyogenes [12], in the test with Streptococcus pyogenes [13], in the test with Streptococcus pyogenes [14], in the test on Streptococcus pyogenes [15] and in the test on Streptococcus pyogenes [16] was Active. In the test with Streptococcus pyogenes [17], the outcome was Active. The outcome in the test on Streptococcus pyogenes [5], in the test with Streptococcus pyogenes [9] and with Streptococcus pyogenes [10] was inactive. Moreover, 256 µg/mL was the least that counted as inhibitory against Streptococcus pyogenes [11] (MIC).

(Values after ChEMBL document CHEMBL1212739, “Clindamycin-induced CovS-mediated regulation of the production of virulent exoproteins streptolysin O, NAD glycohydrolase, and streptokinase in Streptococcus pyogenes” (2010).)
